Consider 5 molecules from ChEMBL document CHEMBL3351863, “Optimization of 2-phenyl-pyrimidine-4-carboxamides towards potent, orally bioavailable and selective P2Y(12) antagonists for inhibition of platelet aggregation” (Bioorg Med Chem Lett, 2014).

Series [1] deals with Platelet. Nature of the series: Inhibition of ADP-induced platelet aggregation in human platelet rich plasma assessed as remaining activity at 500 nM by in-vitro light transmission aggregometry assay. In kind it is functional. The gist of the method:
(§1)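 Light transmission aggregometry in human platelet-rich plasma; compound incubated, aggregation triggered with 3 µM ADP; remaining activity (RA) recorded at a single compound level (1000, 500 or 100 nM).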

Series [2] deals with Platelet. The series is described as follows: Inhibition of ADP-induced platelet aggregation in human platelet rich plasma assessed as remaining activity at 100 nM by in-vitro light transmission aggregometry assay. The format is functional. The method in brief: as §1
Series [3] in a line: Solubility in neutral pH. In kind it is physicochemical.
Series [4] is described as follows: Solubility in basic pH. The format is physicochemical.
Series [5] deals with T1, Cytochrome P450 3A4 (Homo sapiens, UniProt P08684). The series is described as follows: Inhibition of CYP3A4 in human liver microsomes assessed as reduction in midazolam 1'-hydroxylation. The format is ADME. (Microsomes from liver hold many membrane-bound enzymes, among them those of drug oxidation.)
The target in series [6] is T1, Cytochrome P450 3A4. Nature of the series: Inhibition of CYP3A4 in human liver microsomes assessed as reduction in testosterone 6beta-hydroxylation. In kind it is ADME.
Another series has as its target Cytochrome P450 2D6 (Homo sapiens, UniProt P10635). The series is described as follows: Inhibition of CYP2D6 in human liver microsomes assessed as reduction in dextromethorphan-O demethylation. In kind it is ADME.
For the next series, the target named is Cytochrome P450 2C9 (Homo sapiens, UniProt P11712). Nature of the series: Inhibition of CYP2C9 in human liver microsomes assessed as reduction in diclofenac 4'-hydroxylation. In kind it is ADME.
For series [7], the system named is Liver microsome. The series is described as follows: Metabolic stability assay in human liver microsomes assessed as parent drug disappearance at 1 uM after 20 mins by HPLC and mass spectrometry method. In kind it is ADME.
The subject of series [8] is Liver microsome. The series is described as follows: Metabolic stability assay in rat liver microsomes assessed as parent drug disappearance at 1 uM after 20 mins by HPLC and mass spectrometry method. In kind it is ADME.
Series [9] concerns the target Voltage-gated inwardly rectifying potassium channel KCNH2 (Homo sapiens, UniProt Q12809). The series is described as follows: Inhibition of human ERG expressed in HEK cells by patch-clamp assay. As to conditions: hek293; call rule not given here. The format is cell-based. (In patch-clamp work, channel activity is measured electrically.)
For a further series, the target named is P2Y purinoceptor 12 (Homo sapiens, UniProt Q9H244). The series is described as follows: Displacement of [3H]-2-methyl-thio-adenosine 5'-diphosphate from human recombinant P2Y12 expressed in CHO cell membranes by scintillation counting method. The method in brief:
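CHO cells expressing recombinant P2Y₁₂ receptors, incubated with tritium-labeled 2-methyl-thio-adenosine 5'-diphosphate plus test compound; IC₅₀ from displacement curves, each point in triplicate; reference compound run with every compound set, and set re-analyzed if its IC₅₀ fell outside pre-set 95% confidence interval.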

Series [10] concerns Platelet. Nature of the series: Inhibition of ADP-induced platelet aggregation in human platelet rich plasma by in-vitro light transmission aggregometry assay. In kind it is functional. The gist of the method:
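Human platelet-rich plasma incubated with compound, aggregation induced by 3 µM ADP and read by light transmission aggregometry; IC₅₀ derived from concentration–response curve.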

Series [11] can be described thus: Potency shift, ratio of IC50 for inhibition of ADP-induced platelet aggregation in human platelet rich plasma to IC50 for displacement of [3H]-2-methyl-thio-adenosine 5'-diphosphate from human recombinant P2Y12 expressed in CHO cell membranes. (In general: In a radioligand displacement assay an active substance lowers the binding of a labelled ligand.)

Cytochrome P450 2D6, sequence (P10635 whole entry): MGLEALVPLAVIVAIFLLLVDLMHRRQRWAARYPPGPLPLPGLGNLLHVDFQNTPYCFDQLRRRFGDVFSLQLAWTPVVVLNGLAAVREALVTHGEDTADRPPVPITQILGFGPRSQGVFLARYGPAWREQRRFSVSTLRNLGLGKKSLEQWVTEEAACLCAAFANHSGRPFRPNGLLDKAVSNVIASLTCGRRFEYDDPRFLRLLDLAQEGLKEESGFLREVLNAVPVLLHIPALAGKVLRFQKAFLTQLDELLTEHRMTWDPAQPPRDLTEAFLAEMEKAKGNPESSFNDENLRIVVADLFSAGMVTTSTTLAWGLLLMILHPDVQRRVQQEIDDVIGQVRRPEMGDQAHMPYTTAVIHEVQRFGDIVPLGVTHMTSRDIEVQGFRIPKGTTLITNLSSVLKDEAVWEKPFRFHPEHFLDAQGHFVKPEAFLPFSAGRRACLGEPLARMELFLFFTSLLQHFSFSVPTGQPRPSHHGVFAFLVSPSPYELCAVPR
Voltage-gated inwardly rectifying potassium channel KCNH2, sequence (Q12809 whole entry): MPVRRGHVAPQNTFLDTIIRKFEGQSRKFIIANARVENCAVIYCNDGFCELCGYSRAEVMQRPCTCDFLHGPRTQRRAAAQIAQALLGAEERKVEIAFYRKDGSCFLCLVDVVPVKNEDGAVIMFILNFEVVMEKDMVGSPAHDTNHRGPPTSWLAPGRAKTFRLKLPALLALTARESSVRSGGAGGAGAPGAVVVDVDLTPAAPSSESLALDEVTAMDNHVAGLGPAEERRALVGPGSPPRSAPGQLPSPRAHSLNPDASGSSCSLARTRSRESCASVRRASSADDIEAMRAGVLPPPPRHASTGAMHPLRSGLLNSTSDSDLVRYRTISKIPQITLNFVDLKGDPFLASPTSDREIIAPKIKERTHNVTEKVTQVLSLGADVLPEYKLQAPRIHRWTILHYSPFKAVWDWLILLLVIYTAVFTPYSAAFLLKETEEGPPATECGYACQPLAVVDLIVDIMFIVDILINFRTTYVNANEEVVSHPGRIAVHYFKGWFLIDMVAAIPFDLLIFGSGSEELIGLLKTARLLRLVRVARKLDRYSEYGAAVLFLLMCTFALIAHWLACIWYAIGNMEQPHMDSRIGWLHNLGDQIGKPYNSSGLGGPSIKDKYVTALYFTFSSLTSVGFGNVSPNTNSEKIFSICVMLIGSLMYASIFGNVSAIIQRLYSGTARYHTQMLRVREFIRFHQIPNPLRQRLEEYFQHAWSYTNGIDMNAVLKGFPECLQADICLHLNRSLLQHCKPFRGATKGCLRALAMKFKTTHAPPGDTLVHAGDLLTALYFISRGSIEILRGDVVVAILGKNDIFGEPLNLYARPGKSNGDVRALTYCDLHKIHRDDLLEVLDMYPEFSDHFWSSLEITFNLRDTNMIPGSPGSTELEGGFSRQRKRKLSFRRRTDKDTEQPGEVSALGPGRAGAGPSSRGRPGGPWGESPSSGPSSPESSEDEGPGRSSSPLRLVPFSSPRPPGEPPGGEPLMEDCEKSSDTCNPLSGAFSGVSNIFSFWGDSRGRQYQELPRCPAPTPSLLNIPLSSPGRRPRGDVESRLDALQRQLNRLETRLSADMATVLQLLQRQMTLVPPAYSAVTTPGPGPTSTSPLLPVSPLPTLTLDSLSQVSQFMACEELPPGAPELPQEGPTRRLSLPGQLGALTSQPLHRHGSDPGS
Cytochrome P450 2C9, sequence (P11712 whole entry): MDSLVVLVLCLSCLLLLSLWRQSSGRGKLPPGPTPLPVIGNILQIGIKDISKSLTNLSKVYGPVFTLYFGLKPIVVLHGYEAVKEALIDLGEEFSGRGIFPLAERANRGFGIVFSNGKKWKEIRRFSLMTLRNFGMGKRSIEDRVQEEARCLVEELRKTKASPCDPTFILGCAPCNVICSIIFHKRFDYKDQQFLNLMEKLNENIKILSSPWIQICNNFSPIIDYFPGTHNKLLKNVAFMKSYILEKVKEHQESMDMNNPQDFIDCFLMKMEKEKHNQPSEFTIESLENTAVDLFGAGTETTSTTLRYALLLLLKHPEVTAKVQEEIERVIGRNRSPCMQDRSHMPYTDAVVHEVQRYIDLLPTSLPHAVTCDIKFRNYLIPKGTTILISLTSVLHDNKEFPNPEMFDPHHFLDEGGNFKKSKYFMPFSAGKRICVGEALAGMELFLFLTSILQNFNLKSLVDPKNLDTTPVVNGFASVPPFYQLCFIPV
T1 sequence (P08684 whole entry): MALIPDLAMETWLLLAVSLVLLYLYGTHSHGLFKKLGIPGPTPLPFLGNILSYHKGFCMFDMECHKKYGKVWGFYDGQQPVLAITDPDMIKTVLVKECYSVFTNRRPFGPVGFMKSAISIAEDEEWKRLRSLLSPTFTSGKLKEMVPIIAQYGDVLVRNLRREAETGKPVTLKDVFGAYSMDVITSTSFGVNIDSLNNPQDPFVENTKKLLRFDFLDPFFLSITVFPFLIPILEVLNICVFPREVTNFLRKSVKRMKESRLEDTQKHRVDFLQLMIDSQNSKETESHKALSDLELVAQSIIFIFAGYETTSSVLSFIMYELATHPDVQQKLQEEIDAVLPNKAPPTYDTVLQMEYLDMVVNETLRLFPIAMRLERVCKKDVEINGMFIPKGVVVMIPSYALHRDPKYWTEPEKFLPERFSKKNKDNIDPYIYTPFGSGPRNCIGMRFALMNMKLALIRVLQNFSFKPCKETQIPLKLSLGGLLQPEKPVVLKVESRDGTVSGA
P2Y purinoceptor 12, sequence (Q9H244 whole entry): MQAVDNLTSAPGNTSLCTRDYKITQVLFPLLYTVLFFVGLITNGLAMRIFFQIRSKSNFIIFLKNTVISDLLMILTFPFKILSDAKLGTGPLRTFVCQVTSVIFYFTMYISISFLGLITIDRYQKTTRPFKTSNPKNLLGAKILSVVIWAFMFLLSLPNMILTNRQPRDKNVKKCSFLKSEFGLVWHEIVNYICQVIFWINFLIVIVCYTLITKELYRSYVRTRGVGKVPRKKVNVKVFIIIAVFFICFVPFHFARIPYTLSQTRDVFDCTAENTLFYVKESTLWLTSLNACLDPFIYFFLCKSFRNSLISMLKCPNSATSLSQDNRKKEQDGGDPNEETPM

For `CCOC(=O)N1CCN(C(=O)[C@H](CCC(=O)O)NC(=O)c2cc(N3CCOCC3)nc(-c3ccccc3)n2)CC1`, the Activity is recorded as less than 30% in the series on Platelet [1] and less than 70% in the series with Platelet [2]. The solubility entry in [3] and in series [4] was “soluble” in each case. Also, the “inhibition (INH)” value (on Cytochrome P450 3A4 [5]; on Cytochrome P450 3A4 [6]; on Cytochrome P450 2D6; on Cytochrome P450 2C9; in [9]) was “Not Active” each time. For the same molecule, the Stability result with Liver microsome [7] and in the series on Liver microsome [8] was “Stable” throughout.

For the molecule `CCOC(=O)N1CCN(C(=O)[C@H](CCC(=O)O)NC(=O)c2cc([C@H]3C[C@@H]3COC)nc(-c3ccccc3)n2)CC1` (racemic), the IC50 – broadly, the point on the concentration scale where inhibition reaches its midpoint – at P2Y purinoceptor 12 stood at 0.039 µM; in the series on Platelet [10] (platelet), 0.192 µM. For the same molecule, the Activity is reported as less than 30% in the series on Platelet [1] and less than 70% with Platelet [2]. Also, the “Ratio IC50” value in series [11] was 4.9. For the same molecule, the solubility result in series [3] and in series [4] was “soluble” each time. Moreover, the “inhibition (INH)” value (at Cytochrome P450 3A4 [5]; on Cytochrome P450 3A4 [6]; at Cytochrome P450 2D6; at Cytochrome P450 2C9; in [9]) was “Not Active” each time. Also, the Stability entry in the series with Liver microsome [7] and with Liver microsome [8] was “Stable” throughout.

With `CCOC(=O)N1CCN(C(=O)[C@H](CCC(=O)O)NC(=O)c2cc(N3CC[C@H](O)C3)nc(-c3ccccc3)n2)CC1`, the IC50 is 0.046 µM on P2Y purinoceptor 12 and 0.068 µM with Platelet [10] (Homo sapiens, Platelet, Plasma). The results for the Activity in the series with Platelet [1] and in the series on Platelet [2] were less than 30% and less than 70%, respectively. For the same molecule, the “Ratio IC50” value in series [11] came to 1.5. Also, the solubility result in series [3] and in series [4] was “soluble” in each case. For the same molecule, the “inhibition (INH)” value (on Cytochrome P450 3A4 [5]; on Cytochrome P450 3A4 [6]; at Cytochrome P450 2D6; at Cytochrome P450 2C9; in [9]) was “Not Active” throughout. Besides, the Stability entry in the series with Liver microsome [7] and in the series with Liver microsome [8] was “Stable” throughout.

Regarding `CCOC(=O)N1CCN(C(=O)[C@H](CCC(=O)O)NC(=O)c2cc(-c3ccc(OC)cc3)nc(-c3ccccc3)n2)CC1`, the IC50 on P2Y purinoceptor 12 came to 0.031 µM; with Platelet [10] (Homo sapiens, Platelet, Plasma), 0.523 µM. For the same molecule, in the series with Platelet [1], the Activity is listed as 30%. Further, the “Ratio IC50” value in series [11] amounted to 17. Moreover, the solubility entry in series [3] and in series [4] was “soluble” in each case. In addition, the “inhibition (INH)” value (on Cytochrome P450 3A4 [5]; on Cytochrome P450 3A4 [6]; at Cytochrome P450 2D6; at Cytochrome P450 2C9; in [9]) was “Not Active” throughout. Also, the Stability result in the series with Liver microsome [7] and in the series on Liver microsome [8] was “Stable” in each case.

On to `CCOC(=O)N1CCN(C(=O)[C@H](CCC(=O)O)NC(=O)c2cc(NC(C)COC)nc(-c3ccccc3)n2)CC1` (stereo not given in full), for which the values for the Activity with Platelet [1] and in the series on Platelet [2] were less than 30% and less than 70%, respectively. In the series with Platelet [10] (Homo sapiens, Platelet, Plasma), this molecule gave an IC50 of 0.139 µM. The “Ratio IC50” value in [11] was determined as 1.4. In addition, the solubility result in series [3] and in series [4] was “soluble” throughout. The “inhibition (INH)” value (at Cytochrome P450 3A4 [5]; at Cytochrome P450 3A4 [6]; at Cytochrome P450 2D6; at Cytochrome P450 2C9; in [9]) was “Not Active” in each case. Also, the Stability result in the series on Liver microsome [7] and in the series with Liver microsome [8] was “Stable” each time.
